Results reported in ChEMBL document CHEMBL4340559, “Design and synthesis of functionalized coumarins as potential anti-austerity agents that eliminates cancer cells' tolerance to nutrition starvation” (Bioorg Med Chem Lett, 2019).
Active and inactive are the calls of the source. The calls are words filed in the database; no cut-off is given here.

How the values were obtained:
[1] = system: PANC-1; experiment: Cytotoxic activity against human PANC1 cells in nutrient-rich medium measured after 24 hrs by WST8 assay; type: cell-based; details: panc-1, 24 h
[2] = system: PANC-1; experiment: Inhibition of colony formation in human PANC1 cells at 25 uM in the nutrient rich DMEM media treated for 24 hrs followed by compound washout and subsequent incubation for 10 days by crystal violet staining based assay relative to untreated control; type: functional
In short: (§1)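 PANC-1 cells were exposed 24 h to 12.5, 25 or 50 μM in nutrient-rich DMEM. Medium was then replaced with fresh DMEM and cells grown 10 d to form colonies. Read-out was the average area occupied by colonies relative to untreated control wells. Three replications; significance set at p < 0.05 versus control.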

[3] = system: PANC-1; experiment: Antiausteritic activity against human PANC1 cells in nutrient deprived medium assessed as rupture of cell membrane at 1.25 uM after 24 hrs by ethidium bromide/acridine orange staining based phase contrast microscopic method; type: functional
In short: (§2)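 PANC-1 cells exposed 24 h in nutrient-deprived medium (NDM) alongside untreated control, then stained with ethidium bromide/acridine orange. AO enters all cells and fluoresces green. EB enters only dead or dying cells and fluoresces red. Cells were scored by fluorescence colour and morphology.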

[4] = system: PANC-1; experiment: Antiausteritic activity against human PANC1 cells in nutrient deprived medium assessed as cell death at 5 uM measured at 13 to 20 hrs by automated time-lapse microscopic method; type: functional, cell-based
In short: (§3)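 PANC-1 cells in NDM were held in a stage-top incubator with 5 μM compound, with untreated NDM control run alongside. Images were captured every 10 min for 24 h. Mobility, shrinkage and death were followed over time.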

[5] = system: PANC-1; experiment: Inhibition of colony formation in human PANC1 cells at 12.5 uM in the nutrient rich DMEM media treated for 24 hrs followed by compound washout and subsequent incubation for 10 days by crystal violet staining based assay relative to untreated control; type: functional; in short: as §1
[6] = system: PANC-1; experiment: Antiausteritic activity against human PANC1 cells in nutrient deprived medium assessed as cell shrinkage at 5 uM measured at 7 hrs by automated time-lapse microscopic method; type: functional, cell-based; in short: as §3
[7] = system: PANC-1; experiment: Antiausteritic activity against human PANC1 cells in nutrient-deprived medium measured after 24 hrs by WST8 assay; type: functional
[8] = system: PANC-1; experiment: Inhibition of colony formation in human PANC1 cells at 12.5 to 50 uM in the nutrient rich DMEM media treated for 24 hrs followed by compound washout and subsequent incubation for 10 days by crystal violet staining based assay; type: functional, cell-based; in short: as §1
[9] = system: PANC-1; experiment: Antiausteritic activity against human PANC1 cells in nutrient deprived medium assessed as appearance of rounded cells at 1.25 uM after 24 hrs by ethidium bromide/acridine orange staining based phase contrast microscopic method; type: functional, cell-based; in short: as §2
[10] = system: PANC-1; experiment: Antiausteritic activity against human PANC1 cells in nutrient deprived medium assessed as inhibition of cell mobility at 5 uM measured within 4 hrs by automated time-lapse microscopic method; type: functional, cell-based; in short: as §3
[11] = system: PANC-1; experiment: Antiausteritic activity against human PANC1 cells in nutrient deprived medium assessed as leakage of cellular contents into culture media at 1.25 uM after 24 hrs by ethidium bromide/acridine orange staining based phase contrast microscopic method; type: functional, cell-based; in short: as §2
[12] = system: PANC-1; experiment: Antiausteritic activity against human PANC1 cells in nutrient deprived medium assessed as plasma blebbing at 1.25 uM after 24 hrs by ethidium bromide/acridine orange staining based phase contrast microscopic method; type: functional, cell-based; in short: as §2
[13] = system: PANC-1; experiment: Inhibition of colony formation in human PANC1 cells at 50 uM in the nutrient rich DMEM media treated for 24 hrs followed by compound washout and subsequent incubation for 10 days by crystal violet staining based assay relative to untreated control; type: functional; in short: as §1

Row | Compound | Activity [1] | PC50 [7] | further results
1 | O=C(NCCCc1ccccc1)c1cc2ccc(O)cc2oc1=O | Non-Toxic | 0.44 µM | inhibition at 25 µM [2]: 11%; Activity [3]: Active; Activity [4]: Active; inhibition at 12.5 µM [5]: 8%; Activity [6]: Active; inhibition [8]: Dose-dependent effect; Activity [9]: Active; Activity [10]: Active; Activity [11]: Active; Activity [12]: Active; inhibition at 50 µM [13]: 19%
2 | O=C(NCCCc1ccccc1)c1cc2cccc(O)c2oc1=O | Non-Toxic | 3.28 µM | –
3 | O=C(NCCCc1ccc(Cl)cc1)c1cc2ccc(O)cc2oc1=O | Non-Toxic | 0.51 µM | –
4 | O=C(NCCCc1ccccc1)c1cc2cc(O)ccc2oc1=O | Non-Toxic | >100 µM | –
5 | O=C(NCCCc1ccccc1)c1cc2c(O)cccc2oc1=O | Non-Toxic | >100 µM | –
6 | O=C(NCCCc1cccc(Cl)c1Cl)c1cc2ccc(O)cc2oc1=O | Non-Toxic | 7.48 µM | –
7 | O=C(NCc1ccccc1)c1cc2ccc(O)cc2oc1=O | Non-Toxic | >100 µM | –
8 | O=C(NCCCc1ccccc1)c1cc2ccccc2oc1=O | Non-Toxic | >100 µM | –
9 | O=C(NCCCc1ccc(Cl)cc1Cl)c1cc2ccc(O)cc2oc1=O | Non-Toxic | 3.45 µM | –
10 | O=C(NCCCc1cccc(Cl)c1)c1cc2ccc(O)cc2oc1=O | Non-Toxic | 3.92 µM | –
11 | O=C(NCCCc1ccccc1Cl)c1cc2ccc(O)cc2oc1=O | Non-Toxic | 12.6 µM | –
12 | O=C(NCCc1ccccc1)c1cc2ccc(O)cc2oc1=O | Non-Toxic | >100 µM | –
13 | O=C(NCCCC1CCCCC1)c1cc2ccc(O)cc2oc1=O | Non-Toxic | 2.19 µM | –
14 | O=C(NCCCCc1ccccc1)c1cc2ccc(O)cc2oc1=O | Non-Toxic | 4.7 µM | –
